SMILES strings stand for the structures. Activity calls are given as the source filed them. No cut-off for these calls is given here.

Assay [1] relates to Rattus norvegicus. Nature of the assay: Circling behavior in Sprague-Dawley rat with unilateral 6-OHDA lesion of nigrostriatal pathway assessed as number of revolutions performed per min at 0.25 to 4 mg/kg, sc. It is filed as functional, organism-based. Summed up:
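Unilateral lesion made by infusing 4 µl 6-OHDA at 1 µl/min into the medial forebrain bundle in the lateral hypothalamus. Rats were tested 7-21 days later with drug given sc in distilled water containing 0.1% sodium metabisulfite. Contralateral circling was counted as revolutions per min. Values are the mean of at least five rats.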

Assay [2] concerns Rattus norvegicus. In words: Stereotyped behavior in Sprague-Dawley rat with unilateral 6-OHDA lesion of nigrostriatal pathway assessed as sniffing and repetitive head and limb movements up to 4 mg/kg, sc. It is filed as functional, organism-based. Also on record: dose 4 mg/kg.
Assay [3] relates to Rattus norvegicus. In words: Antagonism of dopamine-induced hyperactivity in Sprague-Dawley rat with unilateral 6-OHDA lesion of nigrostriatal pathway at 0.1 to 1 mg/kg, sc after 2.5 hrs treated bilateral injection of 50 ug of dopamine into the nucleus accumbens. It is filed as functional, organism-based. The method, boiled down:
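Rats received nialamide 100 mg/kg ip, then 2 h later 50 µg dopamine bilaterally into the nucleus accumbens. At 2.5 h, at peak hyperactivity, test drug was given sc in water with 0.1% sodium metabisulfite. Locomotion was measured as photocell beam interruptions per 5 min. Five to eight rats were used per dose.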

The species named for assay [4] is Rattus norvegicus. Nature of the assay: Stereotyped behavior in Sprague-Dawley rat pretreated with nialamide assessed as biting behavior at 3.125 to 25 µg, bilateral intrastriatal.
The species named for assay [5] is Rattus norvegicus. Nature of the assay: Stereotyped behavior in Sprague-Dawley rat pretreated with nialamide assessed as sniffing behavior at 3.125 to 25 µg, bilateral intrastriatal.
The species entered for assay [6] is Rattus norvegicus. Nature of the assay: Stereotyped behavior in Sprague-Dawley rat pretreated with nialamide assessed as bilateral behavior at 3.125 to 25 µg, bilateral intrastriatal.
Assay [7] relates to Rattus norvegicus. In words: Stereotyped behavior in Sprague-Dawley rat with unilateral 6-OHDA lesion of nigrostriatal pathway assessed as continuous biting at 0.5 to 4 mg/kg, sc. The class given is functional, organism-based.
For assay [8], the system named is Rattus norvegicus. Nature of the assay: Behavioral responses in Sprague-Dawley rat with unilateral 6-OHDA lesion of nigrostriatal pathway assessed as bilateral response at 6.25 to 25 […] into caudate-putamen. The class given is functional, organism-based. The method, boiled down:
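Guide cannulae implanted chronically; rats used 10-14 days after surgery. Nialamide 100 mg/kg ip given 2 h before injection. Drug dissolved in nitrogen-bubbled distilled water and injected bilaterally into caudate-putamen through injection units 1.5 mm below guide tips. Photocell counts per 5-min period recorded every 10 min up to 7 h. Biting and sniffing scored on intensity scales. Six to twelve rats per dose.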

Assay [9] is filed under the species Rattus norvegicus. Nature of the assay: Behavioral responses in Sprague-Dawley rat pretreated with nialamide assessed as hyperactivity response at 6.25 to 25 µg direct injection into caudate-putamen.
The species entered for assay [10] is Rattus norvegicus. Nature of the assay: Stereotyped behavior in Sprague-Dawley rat pretreated with nialamide assessed as hyperactivity behavior at 3.125 to 25 µg, bilateral intrastriatal.
Assay [11] has as its system Rattus norvegicus. Nature of the assay: Behavioral responses in Sprague-Dawley rat with unilateral 6-OHDA lesion of nigrostriatal pathway assessed as hyperactivity response at 3.125 to 25 […] into nucleus accumbens. The class given is functional, organism-based. Summed up:
(§1)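 Guide cannulae implanted chronically; rats used 10-14 days after surgery. Nialamide 100 mg/kg ip given 2 h before injection. Drug in nitrogen-bubbled distilled water injected bilaterally into nucleus accumbens through units 2.5 mm below guide tips. Hyperactivity counted as photocell interruptions per 5-min period, recorded every 10 min up to 7 h. Biting and sniffing scored on intensity scales. Six to twelve rats per dose.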

Assay [12] concerns Rattus norvegicus. Nature of the assay: Circling behavior in Sprague-Dawley rat with unilateral 6-OHDA lesion of nigrostriatal pathway assessed as number of revolutions performed per min at 0.5 to 2 mg/kg, sc. The class given is functional, organism-based. Summed up:
(§2)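 Unilateral lesion made with 6-OHDA, 4 µl of 2 µg/µl at 1 µl/min, into medial forebrain bundle area of lateral hypothalamus. Rats tested 7-21 days later. Drug given sc in distilled water with 0.1% sodium metabisulfite. Contralateral circling counted as revolutions per minute. Mean of at least five rats.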

For assay [13], the system named is Rattus norvegicus. In words: Stereotyped behavior in Sprague-Dawley rat with unilateral 6-OHDA lesion of nigrostriatal pathway assessed as continuous biting up to 4 mg/kg, sc. It is filed as functional, organism-based. Also on record: dose 4 mg/kg.
In assay [14] the test system is Rattus norvegicus. In words: Stereotyped behavior in Sprague-Dawley rat with unilateral 6-OHDA lesion of nigrostriatal pathway assessed as biting behavior at 3.125 to 25 […] into nucleus accumbens. The class given is functional, organism-based. The method, boiled down:
as §1

For assay [15], the system named is Rattus norvegicus. In words: Stereotyped behavior in Sprague-Dawley rat with unilateral 6-OHDA lesion of nigrostriatal pathway assessed as continuous biting at 0.1 mg/kg, sc. It is filed as functional, organism-based. On the set-up: dose 0.1 mg/kg.
The species entered for assay [16] is Rattus norvegicus. Nature of the assay: Behavioral responses in Sprague-Dawley rat pretreated with nialamide assessed as hyperactivity response at 25 µg, bilateral intrastriatal.
For assay [17], the system named is Rattus norvegicus. In words: Circling behavior in sc dosed Sprague-Dawley rat with unilateral 6-OHDA lesion of nigrostriatal pathway assessed as number of revolutions performed per min. The class given is functional, organism-based. The method, boiled down:
as §2

Assay [18] concerns Rattus norvegicus. Nature of the assay: Antagonism of dopamine-induced hyperactivity in sc dosed Sprague-Dawley rat with unilateral 6-OHDA lesion of nigrostriatal pathway after 2.5 hrs treated bilateral injection of 50 ug of dopamine into the nucleus accumbens. It is filed as functional, organism-based. The method, boiled down:
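Rats pretreated with nialamide 100 mg/kg ip; 2 h later, 50 µg dopamine bilaterally into nucleus accumbens. At 2.5 h, at peak hyperactivity, test drug given sc in distilled water with 0.1% sodium metabisulfite. Activity read as photocell beam interruptions per 5-min period. Five to eight rats per dose.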

Assay [19] is filed under the species Rattus norvegicus. In words: Stereotyped behavior in Sprague-Dawley rat pretreated with nialamide assessed as sniffing behavior at 25 µg, bilateral intrastriatal.
The species entered for assay [20] is Rattus norvegicus. Nature of the assay: Stereotyped behavior in Sprague-Dawley rat pretreated with nialamide assessed as biting behavior at 25 µg, bilateral intrastriatal.
Assay [21] has as its system Rattus norvegicus. Nature of the assay: Stereotyped behavior in Sprague-Dawley rat with unilateral 6-OHDA lesion of nigrostriatal pathway assessed as sniffing and repetitive head and limb movements at 0.0063 to 0.05 mg/kg, sc. It is filed as functional, organism-based.
In assay [22] the test system is Rattus norvegicus. Nature of the assay: Stereotyped behavior in Sprague-Dawley rat with unilateral 6-OHDA lesion of nigrostriatal pathway assessed as maximal biting behavior at 25 […] into nucleus accumbens. It is filed as functional, organism-based. The method, boiled down:
as §1

For assay [23], the system named is Rattus norvegicus. In words: Stereotyped behavior in Sprague-Dawley rat with unilateral 6-OHDA lesion of nigrostriatal pathway assessed as sniffing behavior at 25 […] into nucleus accumbens. The class given is functional, organism-based. The method, boiled down: as §1
For assay [24], the system named is Rattus norvegicus. Nature of the assay: Stereotyped behavior in Sprague-Dawley rat with unilateral 6-OHDA lesion of nigrostriatal pathway assessed as biting behavior at 25 to 50 […] into caudate-putamen. It is filed as functional, organism-based. The method, boiled down:
(§3)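 Nialamide 100 mg/kg ip was given 2 h beforehand. Drug was dissolved in nitrogen-bubbled water and injected bilaterally through chronic guide cannulae 10-14 days after surgery. Injection units extended 1.5 mm (caudate-putamen) or 2.5 mm (nucleus accumbens) below the guides. Biting and sniffing were scored in photocell boxes, and hyperactivity was counted as beam interruptions per 5 min, recorded every 10 min for up to 7 h. Six to twelve rats were used per dose.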

Assay [25] has as its system Rattus norvegicus. Nature of the assay: Stereotyped behavior in Sprague-Dawley rat with unilateral 6-OHDA lesion of nigrostriatal pathway assessed as sniffing behavior at 6.25 to 50 […] into nucleus accumbens. It is filed as functional, organism-based. Summed up:
as §3

Assay [26] concerns Rattus norvegicus. In words: Stereotyped behavior in sc dosed Sprague-Dawley rat with unilateral 6-OHDA lesion of nigrostriatal pathway assessed as sniffing and repetitive head and limb movements. The class given is functional, organism-based.
Assay [27] concerns Rattus norvegicus. In words: Stereotyped behavior in Sprague-Dawley rat with unilateral 6-OHDA lesion of nigrostriatal pathway assessed as biting behavior at 6.25 to 50 […] into nucleus accumbens. The class given is functional, organism-based. The method, boiled down:
as §3

The subject of assay [28] is Rattus norvegicus. In words: Behavioral responses in Sprague-Dawley rat with unilateral 6-OHDA lesion of nigrostriatal pathway assessed as hyperactivity response at 6.25 to 50 […] direct injection into nucleus accumbens. It is filed as functional, organism-based. Summed up: as §3
For assay [29], the species on record is Rattus norvegicus. In words: Stereotyped behavior in Sprague-Dawley rat pretreated with nialamide assessed as sniffing behavior at 50 µg, bilateral intrastriatal.
For assay [30], the species on record is Rattus norvegicus. In words: Stereotyped behavior in Sprague-Dawley rat with unilateral 6-OHDA lesion of nigrostriatal pathway assessed as continuous biting. The class given is functional, organism-based.
Assay [31] deals with Rattus norvegicus. Nature of the assay: Stereotyped behavior in Sprague-Dawley rat with unilateral 6-OHDA lesion of nigrostriatal pathway assessed as maximal sniffing and repetitive head and limb movements at 0.5 mg/kg, sc. The class given is functional, organism-based. On the set-up: dose 0.5 mg/kg.
For assay [32], the system named is Rattus norvegicus. In words: Stereotyped behavior in Sprague-Dawley rat with unilateral 6-OHDA lesion of nigrostriatal pathway assessed as continuous biting at 2 mg/kg, sc. The class given is functional, organism-based. On the set-up: dose 2 mg/kg.

Consider `CCCN1CCc2ccccc2C1Cc1ccc(O)cc1` (racemic), for which the outcome in assay [1], in assay [2], in assay [4], in assay [5], in assay [6] and in assay [7] was inactive. The outcome in assay [8], in assay [9], in assay [10] and in assay [11] was inactive. Further, the inhibition entry in assay [3] is “inactive”.
With `CCCN1CCc2cccc3c2C1Cc1ccc(O)cc1-3` (stereo unspecified), the result in [2], in assay [4], in assay [5], in assay [6], in assay [8] and in assay [9] was inactive. Besides, the result in assay [10] and in assay [11] was inactive. Further, the inhibition result in assay [3] is “inactive”. The Activity entry in [12] is “Dose-dependent effect”. Moreover, the result in [13] was Active.
For the compound `CCCN1CCc2cccc3c2[C@H]1Cc1ccc(O)c(O)c1-3`, the outcome in assay [14], in [15], in assay [19], in assay [20], in [21] and in [22] was Active. In addition, the outcome in assay [23] was Active. In addition, the outcome in [16], in assay [8], in [9] and in [11] was inactive. In addition, the Activity entry in [17] is “Dose-dependent effect”. Also, the inhibition result in [18] is “Dose-dependent effect”.
`CN1CCc2cccc3c2[C@H]1Cc1ccc(O)c(O)c1-3`: in assay [3], the inhibition result was “inactive”. The result in [24], in assay [25], in assay [27], in [28], in assay [31] and in [32] was Active. Moreover, the Activity entry in assay [26], in assay [17] and in assay [30] was “Dose-dependent effect” throughout. Also, the result in [8], in assay [9] and in [29] was inactive. Besides, the inhibition entry in assay [18] is “Dose-dependent effect”.
Regarding `CCCN1CCc2cccc3c2C1Cc1c(O)cccc1-3` (racemic), the outcome in [1], in assay [2], in assay [4], in [5], in assay [6] and in [8] was inactive. Besides, the result in assay [9], in [10] and in [11] was inactive. Also, in assay [3], the inhibition result is “inactive”. Also, the outcome in assay [13] was Active.
For the compound `CN1CCc2cccc3c2C1Cc1c(O)cccc1-3` (racemic), the outcome in assay [8] and in [9] was inactive.
Consider `CCCN1CCc2ccccc2C1Cc1ccc(O)c(O)c1` (racemic), for which the result in [1], in assay [2], in assay [4], in [5], in [6] and in [7] was inactive. For the same compound, the result in assay [8], in assay [9], in [10] and in assay [11] was inactive. Further, the inhibition entry in assay [3] was “inactive”.
Regarding `NCCc1ccc(O)c(O)c1`, the outcome in assay [8] and in [9] was Active. The outcome in assay [28] was inactive.

The values are drawn from ChEMBL document CHEMBL3244245, “Aporphines, 21. (1,2) Dopaminergic activity of aporphine and benzylisoquinoline derivatives. Synthesis of 8-hydroxyaporphines and 1-(hydroxybenzyl)-2-n-propyl-1,2,3,4-tetrahydroisoquinolines” (J Med Chem, 1977).
